# Test results reported in ChEMBL document CHEMBL1641374, “Synthesis of antiproliferative flavones from calycopterin, major flavonoid of Calycopteris floribunda Lamk” (Bioorg Med Chem, 2011).
# Active and inactive are the calls of the source. The rule behind the calls is not given here.
# Columns and labels:
# KB [1] = experiment: Cytotoxicity against human KB cells at 10^-6 M after 72 hrs by MTS assay; format: functional
# Procedure, shortened: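 KB cells in D-MEM with 10% FCS were seeded at 600 cells/well and dosed 24 h later with flavone at 10^-6 M in DMSO. Controls received DMSO at 1% final. After 72 h, MTS was added for 3 h at 37 °C and A490 read in triplicate. Growth inhibition (%) = (1 − OD treated/OD control)×100.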
# HL-60 [2] = experiment: Induction of apoptosis in human HL60 cells assessed as induction of caspase 3/7 activation at 100 uM; format: functional, cell-based
# Procedure, shortened: (§1)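 HL60 cells (20,000/well) were treated 24 and 48 h with compounds in DMSO. Vehicle and doxorubicine served as controls. Fluorescence (ex 360/em 465 nm) was followed over 3 h.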
# Ovis aries = organism: Ovis aries; experiment: Inhibition of sheep brain tubulin polymerization after 5 mins
# Procedure, shortened: (§2)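 Sheep brain microtubule proteins were purified by two assembly/disassembly cycles (37 °C/0 °C) in 100 mM MES pH 6.6, 1 mM EGTA, 0.5 mM MgCl2. Polymerization rate was followed by turbidity at 350 nm, with deoxypodophyllotoxin as reference. Compounds were tested at ~2×10^-5 M for % inhibition, with IC50 determined for selected compounds.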
# KB [3] = experiment: Cytotoxicity against human KB cells after 72 hrs by MTS assay; format: functional, cell-based
# HL-60 [4] = experiment: Induction of apoptosis in human HL60 cells assessed as induction of caspase 3/7 activation at 100 uM relative to control; format: functional; procedure, shortened: as §1
# [5] = Inhibition of sheep brain tubulin polymerization at 2x10'-5 M after 5 mins; design: species or system Ovis aries; procedure, shortened: as §2
# KB [6] = experiment: Induction of cell cycle arrest in human KB cells assessed as accumulation at G0/G1phase at 20 nM after 24 hrs by propidium iodide staining-based flow cytometry (reference value: 72.9%); format: functional
# KB [7] = experiment: Induction of cell cycle arrest in human KB cells assessed as accumulation at S phase at 20 nM after 24 hrs by propidium iodide staining-based flow cytometry (reference value: 6.9%); format: functional
# KB [8] = experiment: Induction of cell cycle arrest in human KB cells assessed as accumulation at G0/G1phase at 20 nM after 48 hrs by propidium iodide staining-based flow cytometry (reference value: 66.6%); format: functional
# KB [9] = experiment: Induction of cell cycle arrest in human KB cells assessed as accumulation at G2/M phase at 20 nM after 48 hrs by propidium iodide staining-based flow cytometry (reference value: 13.8%); format: functional
# KB [10] = experiment: Induction of cell cycle arrest in human KB cells assessed as accumulation at subG1 phase at 20 nM after 24 hrs by propidium iodide staining-based flow cytometry (reference value: 0.7%); format: functional
# KB [11] = experiment: Induction of cell cycle arrest in human KB cells assessed as accumulation at G2/M phase at 20 nM after 24 hrs by propidium iodide staining-based flow cytometry (reference value: 19.6%); format: functional
# KB [12] = experiment: Induction of cell cycle arrest in human KB cells assessed as accumulation at subG1 phase at 20 nM after 48 hrs by propidium iodide staining-based flow cytometry (reference value: 1.2%); format: functional
# KB [13] = experiment: Induction of cell cycle arrest in human KB cells assessed as accumulation at S phase at 20 nM after 48 hrs by propidium iodide staining-based flow cytometry (reference value: 18.4%); format: functional
# KB [14] = experiment: Induction of cell cycle arrest in human KB cells assessed as accumulation at subG1 phase at 50 nM after 48 hrs by propidium iodide staining-based flow cytometry (reference value: 1.2%); format: functional
# HL-60 [15] = experiment: Induction of apoptosis in human HL60 cells assessed as viable cells at 50 nM after 48 hrs by annexin-V-PE/7-AAD staining (reference value: 97.4%); format: functional; conditions: HL-60, 48 h, read-out: Activity
# K562 = experiment: Cytotoxicity against human K562 cells after 72 hrs by MTS assay; format: functional, cell-based; conditions: K562, 72 h
# HL-60 [16] = experiment: Induction of apoptosis in human HL60 cells assessed as early apoptosis cells at 50 nM after24 hrs by annexin-V-PE/7-AAD staining (reference value: 2.6%); format: functional
# HL-60 [17] = experiment: Induction of apoptosis in human HL60 cells assessed as induction of caspase 3/7 activation at 100 nM relative to control; format: functional; procedure, shortened: as §1
# HL-60 [18] = experiment: Induction of apoptosis in human HL60 cells assessed as late apoptosis cells at 50 nM after24 hrs by annexin-V-PE/7-AAD staining (reference value: 0.2%); format: functional
# HT-29 = experiment: Cytotoxicity against human HT-29 cells after 72 hrs by MTS assay; format: functional, cell-based; conditions: HT-29, 72 h
# KB [19] = experiment: Induction of cell cycle arrest in human KB cells assessed as accumulation at G0/G1phase at 50 nM after 48 hrs by propidium iodide staining-based flow cytometry (reference value: 66.6%); format: functional
# HL-60 [20] = experiment: Induction of apoptosis in human HL60 cells assessed as late apoptosis cells at 50 nM after 48 hrs by annexin-V-PE/7-AAD staining (reference value: 0.1%); format: functional
# KB [21] = experiment: Induction of cell cycle arrest in human KB cells assessed as accumulation at G2/M phase at 50 nM after 24 hrs by propidium iodide staining-based flow cytometry (reference value: 19.6%); format: functional
# HepG2 = experiment: Cytotoxicity against human HepG2 cells after 72 hrs by MTS assay; format: functional, cell-based; conditions: HepG2, 72 h
# HL-60 [22] = experiment: Induction of apoptosis in human HL60 cells assessed as early apoptosis cells at 50 nM after 48 hrs by annexin-V-PE/7-AAD staining (reference value: 2.5%); format: functional
# SF-268 = experiment: Cytotoxicity against human SF268 cells after 72 hrs by MTS assay; format: functional, cell-based; conditions: SF-268, 72 h
# HCT-15 = experiment: Cytotoxicity against human HCT15 cells after 72 hrs by MTS assay; format: functional, cell-based; conditions: HCT-15, 72 h
# HCT-116 = experiment: Cytotoxicity against human HCT116 cells after 72 hrs by MTS assay; format: functional, cell-based; conditions: HCT-116, 72 h
# A549 = experiment: Cytotoxicity against human A549 cells after 72 hrs by MTS assay; format: functional, cell-based; conditions: A549, 72 h
# KB [23] = experiment: Induction of cell cycle arrest in human KB cells assessed as accumulation at S phase at 50 nM after 48 hrs by propidium iodide staining-based flow cytometry (reference value: 18.4%); format: functional
# [24] = Cytotoxicity against human MCF7/R cells after 72 hrs by MTS assay; format: functional, cell-based; conditions: MCF7R
# KB [25] = experiment: Induction of cell cycle arrest in human KB cells assessed as accumulation at G0/G1phase at 50 nM after 24 hrs by propidium iodide staining-based flow cytometry (reference value: 72.9%); format: functional
# KB [26] = experiment: Induction of cell cycle arrest in human KB cells assessed as accumulation at subG1 phase at 50 nM after 24 hrs by propidium iodide staining-based flow cytometry (reference value: 0.7%); format: functional
# HL-60 [27] = experiment: Cytotoxicity against human HL60 cells after 72 hrs by MTS assay; format: functional, cell-based; conditions: HL-60, 72 h
# KB [28] = experiment: Induction of cell cycle arrest in human KB cells assessed as accumulation at G2/M phase at 50 nM after 48 hrs by propidium iodide staining-based flow cytometry (reference value: 13.8%); format: functional
# SK-OV-3 = experiment: Cytotoxicity against human SKOV3 cells after 72 hrs by MTS assay; format: functional, cell-based; conditions: SK-OV-3, 72 h
# HL-60 [29] = experiment: Induction of apoptosis in human HL60 cells assessed as viable cells at 50 nM after24 hrs by annexin-V-PE/7-AAD staining (reference value: 97.2%); format: functional; conditions: read-out: Activity
# KB [30] = experiment: Induction of cell cycle arrest in human KB cells assessed as accumulation at S phase at 50 nM after 24 hrs by propidium iodide staining-based flow cytometry (reference value: 6.9%); format: functional
# [31] = Cytotoxicity against human HL60R cells after 72 hrs by MTS assay; format: functional, cell-based; conditions: HL-60, 72 h
# PC-3 = experiment: Cytotoxicity against human PC3 cells after 72 hrs by MTS assay; format: functional, cell-based; conditions: PC-3, 72 h
# OVCAR-8 = experiment: Cytotoxicity against human OVCAR8 cells after 72 hrs by MTS assay; format: functional, cell-based; conditions: OVCAR-8, 72 h
# MIA PaCa-2 = experiment: Cytotoxicity against human MIAPaCa2 cells after 72 hrs by MTS assay; format: functional, cell-based; conditions: MIA PaCa-2, 72 h
structure (smiles),measurement,setting,value
COc1ccc(-c2oc3c(OC)c(OC)c(OC)c(OC)c3c(=O)c2OC)cc1N,Activity,KB [1],17%
same,Activity,HL-60 [2],inactive
same,inhibition,Ovis aries,5%
COc1ccc(-c2oc3c(OC)c(OC)c(OC)c(O)c3c(=O)c2OC)cc1CN,Activity,KB [1],<=13%
COc1c(OC)c(O)c2c(=O)c(OC)c(-c3ccc(O)cc3)oc2c1OC [CALYCOPTERIN],Activity,KB [1],0%
COc1ccc(-c2oc3c(OC)c(OC)c(OC)c(N)c3c(=O)c2OC)cc1N,Activity,KB [1],78%
same,IC50,KB [3],128 nM
same,fold change (FC),HL-60 [4],3.6
same,IC50,[5],24000 nM
COc1ccc(-c2oc3c(OC)c(OC)c(OC)c(O)c3c(=O)c2OC)cc1 [5-HYDROXYAURANETIN],Activity,KB [1],73%
same,IC50,KB [3],720 nM
same,fold change (FC),HL-60 [4],4.5
same,inhibition,Ovis aries,2%
COc1ccc(/C=C\c2cc(OC)c(OC)c(OC)c2)cc1O [COMBRETASTATIN A4],Activity,KB [6],9.5%
same,Activity,KB [7],26.7%
same,Activity,KB [8],27.4%
same,Activity,KB [9],0.8%
same,Activity,KB [10],13.8%
same,Activity,KB [11],50.1%
same,Activity,KB [12],43.5%
same,Activity,KB [13],44%
COc1ccc(-c2oc3c(OC)c(OC)c(OC)c(O)c3c(=O)c2OC)cc1N,Activity,KB [14],15.5%
same,viability at 0.05 µM,HL-60 [15],60.1%
same,Activity,KB [1],96%
same,IC50,K562,9 nM
same,Activity,HL-60 [16],20.7%
same,fold change (FC),HL-60 [17],3.2
same,Activity,HL-60 [18],2.1%
same,IC50,HT-29,50 nM
same,IC50,KB [3],25 nM
same,Activity,KB [19],38.5%
same,Activity,HL-60 [20],2.2%
same,Activity,KB [21],34.5%
same,IC50,HepG2,81 nM
same,Activity,HL-60 [22],37.6%
same,IC50,SF-268,400 nM
same,IC50,HCT-15,12 nM
same,IC50,HCT-116,25 nM
same,IC50,A549,32 nM
same,Activity,KB [23],32%
same,IC50,[24],34 nM
same,Activity,KB [25],39.3%
same,Activity,KB [26],7.3%
same,IC50,HL-60 [27],36 nM
same,Activity,KB [28],14%
same,IC50,SK-OV-3,37 nM
same,viability at 0.05 µM,HL-60 [29],77.1%
same,Activity,KB [30],19.2%
same,IC50,[31],14 nM
same,IC50,PC-3,> 1000 nM
same,IC50,OVCAR-8,105 nM
same,IC50,[5],13000 nM
same,IC50,MIA PaCa-2,33 nM
COc1c(OC)c(O)c2c(=O)c(OC)c(-c3ccc(O)c(C=O)c3)oc2c1OC,Activity,KB [1],<=13%
COc1ccc(-c2oc3c(OC)c(O)c(OC)c(O)c3c(=O)c2OC)cc1N,IC50,KB [3],6200 nM
same,IC50,[5],85000 nM
COc1ccc(-c2oc3c(OC)c(OC)c(O)c(O)c3c(=O)c2OC)cc1N,Activity,KB [1],38%
same,IC50,KB [3],10000 nM
COc1ccc(-c2oc3c(OC)c(OC)c(OC)c(O)c3c(=O)c2OC)cc1CO,Activity,KB [1],<=13%
